Compound activity from PubChem BioAssay.
Shown are actives, neighbours in structure and some others; about 2.7% of the full set was active somewhere.
ARFGAP1 inh: inhibitors of rat ARFGAP1 | 0.26% of 360,000 active | inhibition, % at 16.5 µM | Arfgap1-stimulated ARF1 GTP hydrolysis, GDP FP detection;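 active means inhibition above a per-plate limit, mean inhibition of low control wells plus 3 SD, cut at about 25% in these data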;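 further: 0% = DMSO wells with enzyme and 100% = wells lacking Arfgap1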
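Assay system: Rat Arfgap1 GAP domain (His6, aa 1-136), purified enzyme | Buffer or medium: HEPES 25 mM pH 7.5, NaCl 150 mM, MgCl2, DTT | Schedule: GTP hydrolysis reaction 2 h at 25 °C | Signal: FP of antibody-bound GDP Alexa 633 tracer, ex 620/em 688 nm | Measure: Percent inhibition of Arfgap1-stimulated GTP hydrolysis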
PAFAH2 inh: PAFAH2 (human) inhibition; inhibition, % at 3.39 µM; 0.99% of 340,000 active; AID 492956; recombinant PAFAH2, FP-rhodamine activity probe, fluorescence polarization;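 active means inhibition above the mean over all tested compounds plus 3 SD, cut at about 30% in these data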;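 further: inhibitors block probe labeling of enzyme so polarization drops; 0% = enzyme with DMSO and 100% = wells lacking PAFAH2 protein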
PAFAH1B3 FP inh: inhibitors of human PAFAH1B3; recombinant PAFAH1B3, FP-rhodamine probe, fluorescence polarization; inhibition, % at 3.39 µM; 0.28% of 340,000 active;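 active means inhibition above the screen-wide average of all tested compounds plus 3 SD, cut at about 25% in these data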;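 further: 0% = enzyme with DMSO only and 100% = wells lacking PAFAH1B3 protein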
Target sequence (Q15102 whole entry, looked up): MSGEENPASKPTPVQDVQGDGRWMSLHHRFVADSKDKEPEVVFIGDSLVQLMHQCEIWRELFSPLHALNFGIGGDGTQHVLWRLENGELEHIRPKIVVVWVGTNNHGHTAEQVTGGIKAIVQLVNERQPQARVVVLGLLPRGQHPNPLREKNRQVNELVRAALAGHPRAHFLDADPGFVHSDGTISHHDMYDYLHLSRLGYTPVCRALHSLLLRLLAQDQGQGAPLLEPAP
pPAFAH inh: pPAFAH (human) enzyme inhibition; Q13093; recombinant pPAFAH, FP-rhodamine probe fluorescence polarization; inhibition, % at 3.39 µM; 1.5% of 330,000 active; AID 463082;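 active means inhibition above the mean inhibition across the screen plus 3 SD, cut at about 25% in these data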;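 further: inhibitors block binding of the rhodamine activity-based probe so polarization drops; 0% = enzyme with DMSO and 100% = wells lacking pPAFAH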
PAFAH1B2 inh: blocks human PAF acetylhydrolase 1b catalytic subunit 2. P68402. recombinant PAFAH1B2, FP-rhodamine activity probe, fluorescence polarization. inhibition, % at 3.39 µM. 1.2% of 340,000 active;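 active means inhibition above the mean of all tested compounds plus 3 SD, cut at about 24% in these data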;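 further: 0% = enzyme with DMSO and 100% = wells lacking PAFAH1B2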
ASAP1 GAP inh: inhibitors of human ASAP1 ArfGAP activity | Q9ULH1 | ASAP1-stimulated ARF1 GTP hydrolysis, GDP FP detection | inhibition, % at 16.5 µM | 0.19% of 360,000 active | AID 624377; in the data active means inhibition above about 25%;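 further: 0% = vehicle with enzyme and substrate and 100% = no enzyme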
Target sequence (Q9ULH1 325-724 limits assumed): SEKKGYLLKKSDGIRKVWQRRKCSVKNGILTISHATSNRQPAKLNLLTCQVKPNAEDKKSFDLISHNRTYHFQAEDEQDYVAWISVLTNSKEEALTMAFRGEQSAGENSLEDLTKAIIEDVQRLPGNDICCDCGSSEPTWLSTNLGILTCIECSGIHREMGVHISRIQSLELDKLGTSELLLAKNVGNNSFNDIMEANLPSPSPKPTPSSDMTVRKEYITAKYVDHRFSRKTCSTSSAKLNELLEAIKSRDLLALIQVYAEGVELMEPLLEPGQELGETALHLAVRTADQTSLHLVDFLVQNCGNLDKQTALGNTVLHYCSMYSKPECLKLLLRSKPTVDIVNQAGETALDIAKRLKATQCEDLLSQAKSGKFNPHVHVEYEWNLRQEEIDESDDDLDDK
Active calls of the source: *; x = no result shown.

SMILES	ARFGAP1 inh	PAFAH2 inh	PAFAH1B3 FP inh	pPAFAH inh	PAFAH1B2 inh	ASAP1 GAP inh
CC1CCN(S(=O)(=O)c2cccc(C(N)=O)c2)CC1	-15	2	0	-1	26*	-7
CC(CCc1ccccc1)NC(=O)C(C)OC(=O)c1ccco1 (stereo not given)	-5	4	6	3	1	-1
CCOC(=O)C1Nc2ccccc2C2C(O)C(O)CC12 (stereo not given)	5	13	38*	18	14	-4
Cc1c(NC(=O)COC(=O)C23CC4CC(CC(Br)(C4)C2)C3)c(=O)n(-c2ccccc2)n1C	-7	5	11	2	26*	-10
S=c1[nH]nc(-c2ccc(Br)cc2)n1Cc1ccccc1	-8	6	14	0	22	-1
Cc1ccccc1C(=O)N[C@H](C(=O)N1CCC[C@H]1C(=O)NCc1ccccc1)c1ccccc1	-1	x	x	x	x	10
COc1ccc(N(CC(=O)NCCSCc2ccc(C)cc2)S(=O)(=O)c2ccccc2)cc1	-4	-2	9	11	10	13
O=C(COC(=O)CCC1CCCC1)Nc1ccccc1OC(F)F	-3	5	2	29*	3	-6
COc1ccc(NS(=O)(=O)c2cccc(C(=O)NNC(=O)c3cc(S(N)(=O)=O)ccc3OC)c2)cc1	0	0	-3	25*	-1	5
NC(=S)NN=C1CCCCCCCCCC1	6	7	3	x	28*	-15
COC(=O)[C@]12C[C@H](CC(=O)NCc3ccc(OC)c(OC)c3)C(=O)N(Cc3ccccc3)C1=C[C@H](C(C)(C)C)O[C@@H]2C	-7	x	x	x	x	-1
O=S(=O)(c1ccccc1)N1CCN(c2cccc(Cl)c2)CC1	4	7	7	9	3	4
Cc1noc(C)c1S(=O)(=O)N1CCCC(C(=O)NCCc2ccccc2)C1 (stereo not given)	0	4	3	-1	4	8
O=C(c1cc(COc2ccc(F)cc2Cl)on1)N1CCN(C2CCCC2)CC1	-5	-7	4	26*	1	5
COc1ccccc1NC(=O)c1ccc(NC(=O)COC(=O)c2ccc(O)cc2)cc1	0	50*	2	26*	-4	0
CC(C)c1cc2c(c(O)c1O)[C@@]13CCCC(C)(C)C1CC2OC3=O (stereo not given in full)	14	61*	12	30*	54*	12
Cc1cc(N=Nc2ccc(C)c(N=Nc3cc(C)c(N)cc3N)c2)c(N)cc1N	25*	2	21	18	4	16
O=C(Nc1ccccc1Cl)Oc1ccc(-c2ccccc2)cc1	9	-1	7	6	60*	11
Nc1ccn([C@@H]2O[C@H](C(=O)N[C@H](Cc3ccccc3)C(=O)NCC(F)(F)F)[C@@H](O)[C@H]2O)c(=O)n1	-4	x	x	x	x	-4
CCn1c(=O)c2ccccc2n(CC(=O)NC2CCCCC2)c1=O	-4	7	-5	-4	2	-1
CCN(CC)C(=O)CSc1nc(O)cc(=O)n1-c1ccccc1OC	x	0	-5	25*	4	x
O=C(CCc1ccccc1)c1c(O)cc(O)cc1O	-2	4	1	10	42*	13
N#CC1=C(N)Oc2cc(N)ccc2C1c1ccc(F)cc1F (stereo not given)	-5	2	3	27*	5	3
CC(CNCCCn1cnc2c(OCc3ccccc3)ncnc21)c1ccccc1 (stereo not given)	-10	-4	-2	x	2	13
Cc1cccc(N2CSC3=C(C#N)C(c4ccc(C)o4)CC(=O)N3C2)c1 (stereo not given)	x	x	x	47*	x	x
SMILES	ARFGAP1 inh	PAFAH2 inh	PAFAH1B3 FP inh	pPAFAH inh	PAFAH1B2 inh	ASAP1 GAP inh
COc1ccc(CCNC(=O)CNS(=O)(=O)c2ccc(Br)s2)cc1OC	-16	8	7	3	4	5
CC(=O)Nc1ccc(NC2=C/C(=N/S(=O)(=O)c3cccs3)c3ccccc3C2=O)cc1	9	x	x	31*	x	20
CN(C)S(=O)(=O)c1cccc(NC(=S)NC(=O)c2ccco2)c1	0	1	4	x	-1	2
CC(C)CNC(=S)NNC(=O)c1csc2c1CCCC2	0	-1	7	0	2	2
Nc1ccc(Br)c2c1C(=O)c1ccccc1C2=O	x	x	x	25*	x	x
Cc1ccc(S(=O)(=O)NCCC(=O)Nc2ccc(Cl)c(Cl)c2)cc1	5	6	-4	1	29*	9
CCc1cc(-c2n[nH]c(C)c2Oc2ccc(C(C)C)cc2)c(O)cc1O	23	7	13	31*	5	0
CSc1cccc(NC(=S)NN/C(=N/S(=O)(=O)c2ccccc2)N2CCCC2)c1	-8	x	x	x	x	-5
Cc1cccc(NS(=O)(=O)c2cccc(C(=O)NCCCN3CCCC3=O)c2)c1	10	-2	0	28*	6	-17
Cc1ccc(Cl)cc1NC(=O)CSc1sc2c(O)cc(=O)[nH]c2c1C#N	-2	9	18	20	7	10
C[C@@H]1CN([C@H](C)CO)C(=O)c2cc(NC(=O)Nc3ccc(C(F)(F)F)cc3)ccc2O[C@H]1CN(C)S(=O)(=O)c1cccs1	11	-75	-91	-25	-44	26*
Cc1ccccc1NC1=C/C(=N\S(=O)(=O)c2ccc(C(=O)O)cc2)c2ccccc2C1=O	-13	67*	65*	22	34*	12
CCOC(=O)NC(NCC(O)c1ccccc1)(C(F)(F)F)C(F)(F)F (stereo not given)	3	-6	7	8	-1	4
N=C1C(c2ccccc2)=C(O)CN1c1cccc(S(N)(=O)=O)c1	1	1	-2	6	-1	3
Cc1nn(-c2ccccc2)c(Cl)c1CN(C(=O)CCl)c1ccc(Cl)cc1	-8	2	0	4	41*	-1
N#CC1(NC(=O)COC(=O)C2=COCCO2)CCCCC1	17	92*	32*	3	19	10
COc1ccc(NC(=O)C2(C)CCN2C)cc1OC (stereo not given)	3	x	x	x	x	6
COC(=O)[C@H](Cc1ccccc1)NC(=O)NCc1ccc(C)cc1	2	x	x	0	x	-15
CC(=O)N1CCN(C2=NC(=O)/C(=C/c3ccc(OS(=O)(=O)c4ccccc4)cc3)S2)CC1	7	16	8	5	10	-3
CCOC(=O)N1CCN(CC(=O)Nc2nc3ccc(OC)cc3s2)CC1	6	1	-1	-7	-1	7
O=C(C(=O)N1CCC(CNC(=O)c2cccnc2Cl)CC1)c1cc2ccccc2o1	3	x	x	x	x	5
COc1ccc(/C=C2\SC(=O)N(CCCC(=O)Nc3cc(Cl)ccc3C(=O)O)C2=O)cc1	-21	3	2	-4	38*	-6
Cc1cc(SCC(=O)N/N=C/c2ccc(O)c(O)c2)nc2ccccc12	0	32*	15	27*	-2	12
CC1=CC2=NC(=O)/C(=C\c3cc(C)n(-c4ccc(F)cc4)c3C)C(=N)N2O1	6	-11	12	7	-2	0
CCOC(=O)C1=CCN(S(=O)(=O)c2ccccc2Cl)C1c1ccc(Cl)cc1 (stereo not given)	7	x	x	x	x	3
